ChEMBL document CHEMBL1140225, “Design of annulated pyrazoles as inhibitors of HIV-1 reverse transcriptase” (J Med Chem, 2008)

Key:
[1] = target: Human immunodeficiency virus type 1 reverse transcriptase (Human immunodeficiency virus 1, UniProt Q72547, K103N); assay: Inhibition of RNA-dependent DNA polymerase activity of HIV1 reverse transcriptase Lys103Asn mutant by SPA
[2] = Inhibition of RNA-dependent DNA polymerase activity of HIV1 reverse transcriptase Tyr181Cys mutant by SPA; set-up: species or system Human immunodeficiency virus 1
In short: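 Purified recombinant RT (1-3 nM final) with 18nt biotinylated DNA primer (32 nM) on a 47nt RNA template (64 nM). Run 30 min at 30 °C, stopped with EDTA, product captured on streptavidin SPA beads. IC50 by sigmoidal regression.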

[3] = tested on: Human immunodeficiency virus; assay: Antiviral activity against […] HIV HXB2 with reverse transcriptase […]/Tyr181Cys mutation in human MT4 cells assessed as protection against virus-induced cell death after 5 days by MTT assay; type: functional, organism-based; settings: Human immunodeficiency virus 1, MT4, 120 h
[4] = tested on: Human immunodeficiency virus; assay: Antiviral activity against wild type HIV HXB2 in human MT4 cells assessed as protection against virus-induced cell death after 5 days by MTT assay; type: functional, organism-based; settings: Human immunodeficiency virus 1, MT4, 120 h
[5] = target: Human immunodeficiency virus type 1 reverse transcriptase (Human immunodeficiency virus 1, UniProt Q72547); assay: Inhibition of RNA-dependent DNA polymerase activity of wild type HIV1 reverse transcriptase by SPA
[6] = target: Human immunodeficiency virus type 1 reverse transcriptase (Human immunodeficiency virus 1, UniProt Q72547, K103N/Y181C); assay: Inhibition of RNA-dependent DNA polymerase activity of HIV1 reverse transcriptase Lys103Asn/Tyr181Cys mutant by SPA
[7] = tested on: Human immunodeficiency virus; assay: Antiviral activity against NNRTI-resistant HIV HXB2 isolate 17 with reverse transcriptase A98, K103, Y181 mutation in human MT4 cells assessed as protection against virus-induced cell death after 5 days by MTT assay; type: functional, organism-based; settings: Human immunodeficiency virus 1, MT4, 120 h
[8] = tested on: Human immunodeficiency virus; assay: Antiviral activity against NNRTI-resistant HIV HXB2 isolate 16 with reverse transcriptase K103, P225 mutation in human MT4 cells assessed as protection against virus-induced cell death after 5 days by MTT assay; type: functional, organism-based; settings: Human immunodeficiency virus 1, MT4, 120 h
[9] = tested on: Human immunodeficiency virus; assay: Antiviral activity against NNRTI-resistant HIV HXB2 isolate 21 with reverse transcriptase K103, V179, Y181 mutation in human MT4 cells assessed as protection against virus-induced cell death after 5 days by MTT assay; type: functional, organism-based; settings: Human immunodeficiency virus 1, MT4, 120 h
[10] = tested on: Human immunodeficiency virus; assay: Antiviral activity against NNRTI-resistant HIV HXB2 isolate 20 with reverse transcriptase K103, Y181 mutation in human MT4 cells assessed as protection against virus-induced cell death after 5 days by MTT assay; type: functional, organism-based; settings: Human immunodeficiency virus 1, MT4, 120 h
[11] = tested on: Human immunodeficiency virus; assay: Antiviral activity against NNRTI-resistant HIV HXB2 isolate 29 with reverse transcriptase K103, Y181 mutation in human MT4 cells assessed as protection against virus-induced cell death after 5 days by MTT assay; type: functional, organism-based; settings: Human immunodeficiency virus 1, MT4, 120 h
[12] = tested on: Human immunodeficiency virus; assay: Antiviral activity against NNRTI-resistant HIV HXB2 with reverse transcriptase 188H mutation in human MT4 cells assessed as protection against virus-induced cell death after 5 days by MTT assay; type: functional, organism-based; settings: Human immunodeficiency virus 1, MT4
In short: (§1)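 MT4 cells in log-phase growth (2 × 10⁶) infected with HXB2-strain HIV at 0.0001 infectious units/cell for 1 h at 37 °C, washed in PBS, then plated at 3.5 × 10⁴ cells/well. Serial 2-fold dilutions, four replicates, final 625-1.22 nM, in RPMI 1640/10% FCS. Incubated 5 days at 37 °C, 5% CO₂. MTT added for 2 h, absorbance read at 540/690 nm. % protection vs uninfected and virus controls; IC50 taken from plot against log concentration.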

[13] = tested on: Human immunodeficiency virus; assay: Antiviral activity against NNRTI-resistant HIV HXB2 with reverse transcriptase 225H mutation in human MT4 cells assessed as protection against virus-induced cell death after 5 days by MTT assay; type: functional, organism-based; settings: Human immunodeficiency virus 1, MT4; in short: as §1
[14] = tested on: Human immunodeficiency virus; assay: Antiviral activity against NNRTI-resistant HIV HXB2 with reverse transcriptase 190S mutation in human MT4 cells assessed as protection against virus-induced cell death after 5 days by MTT assay; type: functional, organism-based; settings: Human immunodeficiency virus 1, MT4, 120 h; in short: as §1
[15] = tested on: Human immunodeficiency virus; assay: Antiviral activity against NNRTI-resistant HIV HXB2 with reverse transcriptase 100I mutation in human MT4 cells assessed as protection against virus-induced cell death after 5 days by MTT assay; type: functional, organism-based; settings: Human immunodeficiency virus 1, MT4, 120 h; in short: as §1
[16] = tested on: Human immunodeficiency virus; assay: Antiviral activity against NNRTI-resistant HIV HXB2 with reverse transcriptase 181I mutation in human MT4 cells assessed as protection against virus-induced cell death after 5 days by MTT assay; type: functional, organism-based; settings: Human immunodeficiency virus 1, MT4, 120 h; in short: as §1
[17] = tested on: Human immunodeficiency virus; assay: Antiviral activity against NNRTI-resistant HIV HXB2 with reverse transcriptase 179D mutation in human MT4 cells assessed as protection against virus-induced cell death after 5 days by MTT assay; type: functional, organism-based; settings: Human immunodeficiency virus 1, MT4, 120 h; in short: as §1
[18] = tested on: Human immunodeficiency virus; assay: Antiviral activity against NNRTI-resistant HIV HXB2 with reverse transcriptase 103N mutation in human MT4 cells assessed as protection against virus-induced cell death after 5 days by MTT assay; type: functional, organism-based; settings: Human immunodeficiency virus 1, MT4, 120 h; in short: as §1
[19] = tested on: Human immunodeficiency virus; assay: Antiviral activity against NNRTI-resistant HIV HXB2 with reverse transcriptase 106A mutation in human MT4 cells assessed as protection against virus-induced cell death after 5 days by MTT assay; type: functional, organism-based; settings: Human immunodeficiency virus 1, MT4, 120 h; in short: as §1
[20] = tested on: Human immunodeficiency virus; assay: Antiviral activity against NNRTI-resistant HIV HXB2 with reverse transcriptase 181C mutation in human MT4 cells assessed as protection against virus-induced cell death after 5 days by MTT assay; type: functional, organism-based; settings: Human immunodeficiency virus 1, MT4, 120 h; in short: as §1
[21] = tested on: Human immunodeficiency virus; assay: Antiviral activity against NNRTI-resistant HIV HXB2 with reverse transcriptase 108I mutation in human MT4 cells assessed as protection against virus-induced cell death after 5 days by MTT assay; type: functional, organism-based; settings: Human immunodeficiency virus 1, MT4, 120 h; in short: as §1
[22] = tested on: Human immunodeficiency virus; assay: Antiviral activity against wild type HIV HXB2 in human MT4 cells assessed as protection against virus-induced cell death after 5 days by MTT assay in presence of 40% human serum; type: functional, organism-based; settings: Human immunodeficiency virus 1, MT4, 120 h
[23] = tested on: Human immunodeficiency virus; assay: Antiviral activity against NNRTI-resistant HIV HXB2 with reverse transcriptase 138K mutation in human MT4 cells assessed as protection against virus-induced cell death after 5 days by MTT assay; type: functional, organism-based; settings: Human immunodeficiency virus 1, MT4, 120 h; in short: as §1
[24] = tested on: Human immunodeficiency virus; assay: Antiviral activity against NNRTI-resistant HIV HXB2 with reverse transcriptase 227L mutation in human MT4 cells assessed as protection against virus-induced cell death after 5 days by MTT assay; type: functional, organism-based; settings: Human immunodeficiency virus 1, MT4, 120 h; in short: as §1
[25] = tested on: Human immunodeficiency virus; assay: Antiviral activity against NNRTI-resistant HIV HXB2 with reverse transcriptase 101E mutation in human MT4 cells assessed as protection against virus-induced cell death after 5 days by MTT assay; type: functional, organism-based; settings: Human immunodeficiency virus 1, MT4, 120 h; in short: as §1
[26] = tested on: Human immunodeficiency virus; assay: Antiviral activity against NNRTI-resistant HIV HXB2 with reverse transcriptase 190A mutation in human MT4 cells assessed as protection against virus-induced cell death after 5 days by MTT assay; type: functional, organism-based; settings: Human immunodeficiency virus 1, MT4, 120 h; in short: as §1
[27] = tested on: Human immunodeficiency virus; assay: Antiviral activity against NNRTI-resistant HIV HXB2 with reverse transcriptase 236L mutation in human MT4 cells assessed as protection against virus-induced cell death after 5 days by MTT assay; type: functional, organism-based; settings: Human immunodeficiency virus 1, MT4, 120 h; in short: as §1
[28] = Volume of distribution at steady state in rat at 0.5 mg/kg, iv; settings: in vivo, read-out: Vdss
[29] = Volume of distribution at steady state in dog at 0.5 mg/kg, iv; settings: in vivo, read-out: Vdss
[30] = Volume of distribution at steady state in monkey at 0.5 mg/kg, iv; settings: rhesus monkey, in vivo, read-out: Vdss
[31] = Half life in monkey at 0.5 mg/kg, iv; settings: rhesus monkey, in vivo
[32] = Half life in dog at 0.5 mg/kg, iv; settings: in vivo
[33] = Clearance in rat at 0.5 mg/kg, iv; settings: in vivo
[34] = Half life in rat at 0.5 mg/kg, iv; settings: in vivo
[35] = Clearance in dog at 0.5 mg/kg, iv; settings: in vivo
[36] = Clearance in monkey at 0.5 mg/kg, iv; settings: rhesus monkey, in vivo

## Cc1cc(C#N)cc(Oc2ccc(Cc3n[nH]c4nnccc34)cc2Br)c1
[1]
  IC50: 120 nM
[2]
  IC50: 800 nM
[3]
  EC50: > 100 nM
[4]
  EC50: 17 nM

## N#Cc1cc(Cl)cc(Oc2c(Br)ccc(Cc3n[nH]c4c(C#N)cccc34)c2F)c1
[3]
  EC50: 53 nM
[5]
  IC50: 24 nM
[6]
  IC50: 15 nM
[4]
  EC50: 5 nM

## N#Cc1cc(Cl)cc(Oc2c(Br)ccc(Cc3n[nH]c4c(N)cccc34)c2F)c1
[3]
  EC50: 84 nM
[5]
  IC50: 24 nM
[6]
  IC50: 22 nM
[4]
  EC50: 8 nM

## Cc1cc(C#N)cc(C)c1Oc1nc(Nc2ccc(C#N)cc2)nc(N)c1Br [ETRAVIRINE]
[7]
  IC50: 14 nM
[8]
  IC50: 1 nM
[9]
  IC50: 17 nM
[10]
  IC50: 7 nM
[11]
  IC50: 3 nM

## Cn1ccc2c(Cc3ccc(Br)c(Oc4cc(Cl)cc(C#N)c4)c3F)n[nH]c2c1=O
[3]
  EC50: 97 nM
[5]
  IC50: 8 nM
[6]
  IC50: 12 nM
[4]
  EC50: 4 nM

## O=C1Nc2ccc(Cl)cc2[C@@](C#CC2CC2)(C(F)(F)F)O1 [EFAVIRENZ]
[12]
  EC50: 4 nM
[13]
  EC50: 1 nM
[14]
  EC50: > 100 nM
[15]
  EC50: 7 nM
[16]
  EC50: 2 nM
[17]
  EC50: 8 nM
[18]
  EC50: 66 nM
[19]
  EC50: 6 nM
[20]
  EC50: 3 nM
[21]
  EC50: 3 nM
[22]
  EC50: 18 nM
[23]
  EC50: 2 nM
[24]
  EC50: 1 nM
[25]
  EC50: 12 nM
[26]
  EC50: 6 nM
[27]
  EC50: < 1 nM

## N#Cc1cc(Cl)cc(Oc2c(Cl)ccc(Cc3n[nH]c4nnccc34)c2F)c1
[7]
  IC50: 5 nM
[8]
  IC50: 3 nM
[28]
  Vd: 0.91 L/kg
[29]
  Vd: 0.99 L/kg
[12]
  EC50: < 1 nM
[9]
  IC50: 3 nM
[13]
  EC50: < 1 nM
[14]
  EC50: < 1 nM
[15]
  EC50: < 1 nM
[30]
  Vd: 1.21 L/kg
[31]
  half-life: 12.2 h
[32]
  half-life: 5.6 h
[18]
  EC50: < 1 nM
[19]
  EC50: 2 nM
[33]
  clearance: 2.9 mL/min/kg
[34]
  half-life: 4.2 h
[22]
  EC50: 5 nM
[23]
  EC50: 2 nM
[4]
  EC50: 1 nM
[35]
  clearance: 4.6 mL/min/kg
[25]
  EC50: 2 nM
[10]
  IC50: 4 nM
[11]
  IC50: 2 nM
[36]
  clearance: 1.3 mL/min/kg

## N#Cc1cc(Cl)cc(Oc2c(Br)ccc(Cc3n[nH]c4ncccc34)c2F)c1
[3]
  EC50: 12 nM
[5]
  IC50: 8 nM
[4]
  EC50: 1 nM

## N#Cc1cc(C#N)cc(Oc2c(Br)ccc(Cc3n[nH]c4nnccc34)c2F)c1
[3]
  EC50: 3 nM
[4]
  EC50: 1 nM

## N#Cc1cc(Cl)cc(Oc2c(Br)ccc(Cc3n[nH]c4cnccc34)c2F)c1
[3]
  EC50: 18 nM
[5]
  IC50: 5 nM
[6]
  IC50: 9 nM
[4]
  EC50: 2 nM

## N#Cc1cc(Cl)cc(Oc2c(Br)ccc(Cc3n[nH]c4nccnc34)c2F)c1
[3]
  EC50: > 100 nM
[5]
  IC50: 3 nM
[6]
  IC50: 14 nM
[4]
  EC50: < 25 nM
